Data: ChEMBL document CHEMBL4422635, “Structure-Based Discovery of a Subtype-Selective Inhibitor Targeting a Transient Receptor Potential Vanilloid Channel” (J Med Chem, 2019)
Where a chain is given by its changes, count along the chain named. Calls of active or inactive are those of the source. The rule behind the calls is not given here.

Assays:
[1] = target: T1, Transient receptor potential cation channel subfamily V member 2 (Mus musculus) (UniProt Q9WTR1); assay: Antagonist activity at mouse TRPV2 expressed in HEK293T cells assessed as inhibition of 2-APB evoked currents at -60 mV holding potential by whole-cell patch clamp assay; type: cell-based
T1 sequence (whole entry): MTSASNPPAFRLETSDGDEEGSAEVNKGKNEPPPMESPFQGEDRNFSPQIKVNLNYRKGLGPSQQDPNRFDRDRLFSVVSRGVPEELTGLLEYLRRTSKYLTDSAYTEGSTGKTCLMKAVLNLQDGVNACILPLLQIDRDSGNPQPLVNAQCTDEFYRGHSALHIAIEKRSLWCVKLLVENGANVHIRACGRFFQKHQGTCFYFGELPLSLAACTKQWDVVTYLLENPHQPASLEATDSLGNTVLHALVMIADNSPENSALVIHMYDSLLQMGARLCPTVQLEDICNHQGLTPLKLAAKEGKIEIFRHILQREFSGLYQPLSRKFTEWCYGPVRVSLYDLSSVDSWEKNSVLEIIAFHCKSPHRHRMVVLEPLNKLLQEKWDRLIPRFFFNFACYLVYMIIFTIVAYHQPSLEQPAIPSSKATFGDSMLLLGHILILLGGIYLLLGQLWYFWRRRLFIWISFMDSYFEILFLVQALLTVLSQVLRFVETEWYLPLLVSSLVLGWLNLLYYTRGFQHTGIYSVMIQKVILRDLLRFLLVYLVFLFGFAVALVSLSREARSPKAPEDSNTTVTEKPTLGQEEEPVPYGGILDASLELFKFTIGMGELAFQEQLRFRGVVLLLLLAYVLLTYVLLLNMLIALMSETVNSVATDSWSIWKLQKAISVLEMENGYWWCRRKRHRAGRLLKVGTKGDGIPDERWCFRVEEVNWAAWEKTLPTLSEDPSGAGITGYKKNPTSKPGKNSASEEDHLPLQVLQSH
Summary of the method: (§1)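 Whole-cell voltage clamp of transiently transfected HEK293T cells co-expressing GFP, recorded 36-96 h post-transfection. Hold -60 mV; pipettes 3-7 MΩ. Bath 165 mM NaCl, 10 mM HEPES pH 7.3; pipette 140 mM KCl, 10 mM HEPES pH 7.3. Room temperature (~25 °C). IC50 from Hill fits of I/I0, the current ratio after vs before inhibitor; mean ± SEM.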

[2] = test system: T2, Transient receptor potential cation channel subfamily V member 2 (Mus musculus), Q9WTR1 [Q525E]; assay: Antagonist activity at mouse TRPV2 Q525E mutant expressed in HEK293T cells assessed as inhibition of 2-APB evoked currents at -60 mV holding potential by whole-cell patch clamp assay; type: cell-based; summary of the method: as §1
T2 sequence (whole entry): T1 sequence (whole entry) with Q525E

[3] = test system: Transient receptor potential cation channel subfamily V member 1 (Mus musculus), Q704Y3 [S513F]; assay: Antagonist activity at mouse TRPV1 S513F mutant expressed in HEK293T cells assessed as inhibition of 2-APB evoked currents at 0.3 to 10 uM at -60 mV holding potential by whole-cell patch clamp assay; type: cell-based; summary of the method: as §1
Homo sapiens = species on record: Homo sapiens; assay: Inhibition of LPA-induced TRPV2/LPAR1 mediated cell migration in human PC3M cells at 0.1 uM after 24 hrs by transwell migration assay; type: cell-based
[4] = test system: T3, Transient receptor potential cation channel subfamily V member 2 (Mus musculus), Q9WTR1 [Q525A]; assay: Antagonist activity at mouse TRPV2 Q525A mutant expressed in HEK293T cells assessed as inhibition of 2-APB evoked currents at -60 mV holding potential by whole-cell patch clamp assay; type: cell-based; summary of the method: as §1
T3 sequence (whole entry): T1 sequence (whole entry) with Q525A

Mus musculus = assay: Antagonist activity at mouse TRPV2/LPAR1 expressed in LPA-stimulated HEK293T cells assessed as inhibition of 2-APB evoked currents at 10 uM dosed 3 mins after LPA stimulation by whole-cell patch clamp assay; summary of the method: as §1
PC-3M = assay: Antimetastatic activity in human PC3M cells at 5 to 20 uM after 24 hrs by transwell migration assay; type: functional, cell-based
Summary of the method: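 PC-3M cells kept in RPMI 1640 with 10% FBS at 37 °C, 5% CO2.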

Sequence of Transient receptor potential cation channel subfamily V member 1 (Mus musculus), Q704Y3 [S513F] (Q704Y3 whole entry S513F): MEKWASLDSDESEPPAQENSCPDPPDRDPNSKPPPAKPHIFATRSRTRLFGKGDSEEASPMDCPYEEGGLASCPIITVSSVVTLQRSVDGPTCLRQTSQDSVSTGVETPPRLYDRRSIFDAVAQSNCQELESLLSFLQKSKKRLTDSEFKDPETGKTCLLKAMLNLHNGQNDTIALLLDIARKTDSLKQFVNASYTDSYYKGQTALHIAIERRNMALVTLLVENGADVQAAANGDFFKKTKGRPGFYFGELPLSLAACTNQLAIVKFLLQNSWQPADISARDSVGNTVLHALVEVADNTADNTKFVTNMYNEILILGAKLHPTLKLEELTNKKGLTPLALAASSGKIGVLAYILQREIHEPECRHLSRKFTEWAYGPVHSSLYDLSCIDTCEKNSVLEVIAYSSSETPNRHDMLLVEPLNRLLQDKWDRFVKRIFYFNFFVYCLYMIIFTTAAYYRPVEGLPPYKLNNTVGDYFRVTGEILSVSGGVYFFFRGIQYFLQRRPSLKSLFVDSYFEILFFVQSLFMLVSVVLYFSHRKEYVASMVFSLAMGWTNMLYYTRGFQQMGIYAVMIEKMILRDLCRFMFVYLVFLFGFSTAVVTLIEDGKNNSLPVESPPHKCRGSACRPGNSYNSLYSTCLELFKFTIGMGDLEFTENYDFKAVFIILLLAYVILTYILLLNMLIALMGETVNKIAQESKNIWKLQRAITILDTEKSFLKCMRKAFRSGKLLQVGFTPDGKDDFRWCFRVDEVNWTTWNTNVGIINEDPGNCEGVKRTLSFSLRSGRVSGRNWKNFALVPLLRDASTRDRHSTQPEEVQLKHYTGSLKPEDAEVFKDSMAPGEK

For `CCCN(C)c1cc(C(F)(F)F)nc(SCCC(=O)NCc2ccco2)n1`, the inhibition [1] was “Dose-dependent effect”, the inhibition [2] was “inactive” and the inhibition [3] was “inactive”. The inhibition (Homo sapiens) was “Active”, the inhibition [4] was “inactive” and the inhibition (Mus musculus) was “Active”. For the same compound, the Activity (PC-3M) was “Active”.
